{"source": "ChEMBL document CHEMBL4308900", "about": "“Synthesis and identification of 2,4-bisanilinopyrimidines bearing 2,2,6,6-tetramethylpiperidine-N-oxyl as potential Aurora A inhibitors” (Bioorg Med Chem, 2019)", "key": {"HeLa [1]": {"system": "HeLa", "experiment": "Induction of apoptosis in human HeLa cells assessed as upregulation of Bad protein expression up to 5 uM after 12 hrs by Western blot analysis", "format": "functional, cell-based", "summary_of_the_method": "(§1)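 HeLa cells treated 12 h (0.1, 1, 5 μM for apoptosis proteins); lysed in Tris pH 7.5/NP-40/SDS buffer with protease inhibitors, equal protein on 10% SDS-PAGE, PVDF, 5% BSA block, primary antibodies overnight at 4 °C, β-actin loading control; mean ± SD.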"}, "HeLa [2]": {"system": "HeLa", "experiment": "Cell cycle arrest in human HeLa cells assessed as decrease in cyclin B1 protein expression up to 5 uM after 12 hrs by Western blot analysis", "format": "functional, cell-based", "summary_of_the_method": "as §1"}, "Homo sapiens [3]": {"organism": "Homo sapiens", "experiment": "Selectivity ratio of IC50 for Aurora B in human HeLa cells to IC50 for Aurora A in human HeLa cells", "format": "cell-based"}, "HeLa [4]": {"system": "HeLa", "experiment": "Antiproliferative activity against human HeLa cells after 48 hrs by MTT assay", "format": "functional", "summary_of_the_method": "(§2)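 MTT assay: cells attached 4–6 h at 37 °C, 5% CO2, then exposed 48 h to graded concentrations from DMSO stocks; 5 mg/mL MTT added for 4 h, formazan dissolved in DMSO, absorbance at 490 nm. GI50 from log plot of percent of control versus concentration; mean of three independent experiments.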"}, "Aurora kinase B [5]": {"target": "T1, Aurora kinase B (Homo sapiens, UniProt Q96GD4)", "T1 sequence (Q96GD4 whole entry)": "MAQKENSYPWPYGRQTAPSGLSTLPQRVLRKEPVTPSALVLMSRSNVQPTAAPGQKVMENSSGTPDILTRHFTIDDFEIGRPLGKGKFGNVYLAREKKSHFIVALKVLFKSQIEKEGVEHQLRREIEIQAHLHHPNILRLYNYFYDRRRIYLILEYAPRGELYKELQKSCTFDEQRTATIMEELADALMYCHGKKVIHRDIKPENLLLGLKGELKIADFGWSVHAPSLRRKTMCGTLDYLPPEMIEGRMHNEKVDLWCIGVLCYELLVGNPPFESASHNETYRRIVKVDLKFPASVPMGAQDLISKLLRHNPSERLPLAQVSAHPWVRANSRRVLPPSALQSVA", "experiment": "Inhibition of Aurora B phosphorylation at Thr232 residue in human HeLa cells at <10 nM after 12 hrs by ELISA", "format": "cell-based", "summary_of_the_method": "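HeLa cells grown 12 h in 6-well dishes with compound diluted from DMSO at several concentrations; whole-cell lysate captured on anti-Aurora A or B antibody-coated wells, HRP-labelled detection, TMB substrate, stopped with sulphuric acid, absorbance at 450 nm.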"}, "HeLa [6]": {"system": "HeLa", "experiment": "Induction of apoptosis in human HeLa cells assessed as viable cells at 1 uM after 12 hrs by Annexin V-FITC/propidium iodide staining-based flow cytometric analysis (reference value: 91.02%)", "format": "functional", "details": "read-out: Activity"}, "HepG2": {"system": "HepG2", "experiment": "Antiproliferative activity against human HepG2 cells after 48 hrs by MTT assay", "format": "functional", "details": "HepG2, 48 h", "summary_of_the_method": "as §2"}, "HeLa [7]": {"system": "HeLa", "experiment": "Induction of apoptosis in human HeLa cells assessed as early apoptotic cells at 1 uM after 12 hrs by Annexin V-FITC/propidium iodide staining-based flow cytometric analysis (reference value: 0.75%)", "format": "functional"}, "HeLa [8]": {"system": "HeLa", "experiment": "Induction of apoptosis in human HeLa cells assessed as upregulation of caspase-9 protein expression up to 5 uM after 12 hrs by Western blot analysis", "format": "functional, cell-based", "summary_of_the_method": "as §1"}, "[9]": {"target": "T2, Aurora kinase A (Homo sapiens) (UniProt O14965)", "T2 sequence (whole entry)": "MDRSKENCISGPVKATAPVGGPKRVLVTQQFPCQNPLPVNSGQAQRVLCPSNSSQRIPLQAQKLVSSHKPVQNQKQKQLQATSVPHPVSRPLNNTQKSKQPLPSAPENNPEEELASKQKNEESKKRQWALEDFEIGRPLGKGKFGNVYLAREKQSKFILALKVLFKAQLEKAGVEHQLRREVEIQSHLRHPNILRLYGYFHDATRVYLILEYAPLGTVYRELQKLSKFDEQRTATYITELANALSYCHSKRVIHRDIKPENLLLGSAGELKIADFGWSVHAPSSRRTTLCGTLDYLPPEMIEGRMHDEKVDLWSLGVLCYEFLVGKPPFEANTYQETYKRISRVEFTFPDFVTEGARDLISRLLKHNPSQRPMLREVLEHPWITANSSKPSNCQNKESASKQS", "experiment": "Inhibition of Aurora A phosphorylation at Thr288 residue in human HeLa cells after 12 hrs by Western blot analysis", "format": "cell-based", "summary_of_the_method": "(§3)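 HeLa cells given 0, 1.25, 2.5 or 5.0 μM for 12 h; lysates in buffer with phosphatase and protease inhibitors, 10% SDS-PAGE western blot probed for phospho-Aurora A Thr288, phospho-Aurora B Thr232 and total Aurora A/B, β-actin loading control; band levels as mean ± SD versus control.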"}, "HeLa [10]": {"system": "HeLa", "experiment": "Induction of apoptosis in human HeLa cells assessed as early apoptotic cells at 0.1 uM after 12 hrs by Annexin V-FITC/propidium iodide staining-based flow cytometric analysis (reference value: 0.75%)", "format": "functional"}, "Homo sapiens [11]": {"organism": "Homo sapiens", "experiment": "Selectivity ratio of IC50 for Aurora B (unknown origin) to IC50 for Aurora A (unknown origin)"}, "Aurora kinase A": {"target": "T3, Aurora kinase A (Homo sapiens, UniProt O14965)", "T3 sequence (O14965 whole entry)": "T2 sequence (whole entry)", "experiment": "Inhibition of Aurora A (unknown origin) using kemptide acetate salt as substrate after 30 mins by kinase-Glo luminescence method"}, "HeLa [12]": {"system": "HeLa", "experiment": "Induction of apoptosis in human HeLa cells assessed as necrotic cells at 5 uM after 12 hrs by Annexin V-FITC/propidium iodide staining-based flow cytometric analysis (reference value: 5.92%)", "format": "functional"}, "HeLa [13]": {"system": "HeLa", "experiment": "Induction of apoptosis in human HeLa cells assessed as upregulation of caspase-3 protein expression up to 5 uM after 12 hrs by Western blot analysis", "format": "functional, cell-based", "summary_of_the_method": "as §1"}, "HeLa [14]": {"system": "HeLa", "experiment": "Induction of apoptosis in human HeLa cells assessed as downregulation of Bcl-2 protein expression up to 5 uM after 12 hrs by Western blot analysis", "format": "functional, cell-based", "summary_of_the_method": "as §1"}, "HeLa [15]": {"system": "HeLa", "experiment": "Induction of apoptosis in human HeLa cells assessed as late apoptotic cells at 1 uM after 12 hrs by Annexin V-FITC/propidium iodide staining-based flow cytometric analysis (reference value: 2.32%)", "format": "functional"}, "HeLa [16]": {"system": "HeLa", "experiment": "Induction of apoptosis in human HeLa cells assessed as necrotic cells at 0.1 uM after 12 hrs by Annexin V-FITC/propidium iodide staining-based flow cytometric analysis (reference value: 5.92%)", "format": "functional"}, "HeLa [17]": {"system": "HeLa", "experiment": "Cell cycle arrest in human HeLa cells assessed as accumulation at G2/M phase at 1 uM after 12 hrs by propidium iodide staining-based flow cytometric analysis (reference value: 23.57%)", "format": "functional", "summary_of_the_method": "(§4)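 HeLa cells exposed 12 h to 1 or 5 μM compound diluted from DMSO (DMSO control), fixed, stained with propidium iodide; DNA content measured by flow cytometry and G1, S, G2/M fractions calculated from the DNA histogram.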"}, "HeLa [18]": {"system": "HeLa", "experiment": "Induction of apoptosis in human HeLa cells assessed as viable cells at 5 uM after 12 hrs by Annexin V-FITC/propidium iodide staining-based flow cytometric analysis (reference value: 91.02%)", "format": "functional", "details": "read-out: Activity"}, "A549": {"system": "A549", "experiment": "Antiproliferative activity against human A549 cells after 48 hrs by MTT assay", "format": "functional", "details": "A549, 48 h", "summary_of_the_method": "as §2"}, "HeLa [19]": {"system": "HeLa", "experiment": "Induction of apoptosis in human HeLa cells assessed as necrotic cells at 1 uM after 12 hrs by Annexin V-FITC/propidium iodide staining-based flow cytometric analysis (reference value: 5.92%)", "format": "functional"}, "HeLa [20]": {"system": "HeLa", "experiment": "Cell cycle arrest in human HeLa cells assessed as accumulation at G2/M phase after 12 hrs by propidium iodide staining-based flow cytometric analysis", "format": "functional", "summary_of_the_method": "as §4"}, "Aurora kinase B [21]": {"target": "T1, Aurora kinase B", "experiment": "Inhibition of Aurora B phosphorylation at Thr232 residue in human HeLa cells after 12 hrs by Western blot analysis", "format": "cell-based", "summary_of_the_method": "as §3"}, "Aurora kinase B [22]": {"target": "T1, Aurora kinase B", "experiment": "Inhibition of Aurora B phosphorylation at Thr232 residue in human HeLa cells after 12 hrs by ELISA", "format": "cell-based"}}, "note": "Activity calls are given as the source filed them. The calls are words filed in the database; no cut-off is given here.", "data": [{"smiles": "CC1(C)CC(NC(=O)c2ccc(Nc3ncc(F)c(Nc4ccc(C(=O)Nc5ccccc5Cl)cc4)n3)cc2)CC(C)(C)N1[O]", "values": [{"measurement": "Activity", "setting": "HeLa [1]", "result": "Active"}, {"measurement": "Activity", "setting": "HeLa [2]", "result": "Active"}, {"measurement": "Ratio IC50", "setting": "Homo sapiens [3]", "result": 67}, {"measurement": "GI50", "setting": "HeLa [4]", "result": 400, "unit": "nM"}, {"measurement": "inhibition", "setting": "Aurora kinase B [5]", "result": "inactive"}, {"measurement": "viability at 1 µM", "setting": "HeLa [6]", "result": 78.7, "unit": "%"}, {"measurement": "GI50", "setting": "HepG2", "result": 1200, "unit": "nM"}, {"measurement": "Activity", "setting": "HeLa [7]", "result": 3.28, "unit": "%"}, {"measurement": "Activity", "setting": "HeLa [8]", "result": "Active"}, {"measurement": "inhibition", "setting": "[9]", "result": "Dose-dependent effect"}, {"measurement": "Activity", "setting": "HeLa [10]", "result": 1.12, "unit": "%"}, {"measurement": "Ratio IC50", "setting": "Homo sapiens [11]", "result": 42}, {"measurement": "IC50", "setting": "Aurora kinase A", "result": 0.06, "unit": "nM"}, {"measurement": "Activity", "setting": "HeLa [12]", "result": 10.75, "unit": "%"}, {"measurement": "Activity", "setting": "HeLa [13]", "result": "Active"}, {"measurement": "Activity", "setting": "HeLa [14]", "result": "Active"}, {"measurement": "Activity", "setting": "HeLa [15]", "result": 8.06, "unit": "%"}, {"measurement": "Activity", "setting": "HeLa [16]", "result": 5.63, "unit": "%"}, {"measurement": "Activity", "setting": "HeLa [17]", "result": 40.67, "unit": "%"}, {"measurement": "viability at 5 µM", "setting": "HeLa [18]", "result": 67.7, "unit": "%"}, {"measurement": "GI50", "setting": "A549", "result": 1100, "unit": "nM"}, {"measurement": "Activity", "setting": "HeLa [19]", "result": 9.93, "unit": "%"}, {"measurement": "Activity", "setting": "HeLa [20]", "result": "Dose-dependent effect"}, {"measurement": "inhibition", "setting": "Aurora kinase B [21]", "result": "Dose-dependent effect"}, {"measurement": "IC50", "setting": "Aurora kinase B [22]", "result": 538, "unit": "nM"}]}]}
